In the library only some 2.3% were active in any assay of this set; here they are far more common.
TRPC4 potent: TRPC4 (mouse) allosteric potentiation. Q9QUQ5. HEK293 TRPC4beta/mu-opioid, DAMGO EC20, Fluo-4 Ca2+ flux; hits give high values. B-score at 10 µM. hit rate 0.42% among 310,000;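 active means B-score of calcium response area above 5 SD of library B-scores, with initial fluorescence ratio within 5 SD of library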
Target sequence (Q9QUQ5 whole entry, looked up): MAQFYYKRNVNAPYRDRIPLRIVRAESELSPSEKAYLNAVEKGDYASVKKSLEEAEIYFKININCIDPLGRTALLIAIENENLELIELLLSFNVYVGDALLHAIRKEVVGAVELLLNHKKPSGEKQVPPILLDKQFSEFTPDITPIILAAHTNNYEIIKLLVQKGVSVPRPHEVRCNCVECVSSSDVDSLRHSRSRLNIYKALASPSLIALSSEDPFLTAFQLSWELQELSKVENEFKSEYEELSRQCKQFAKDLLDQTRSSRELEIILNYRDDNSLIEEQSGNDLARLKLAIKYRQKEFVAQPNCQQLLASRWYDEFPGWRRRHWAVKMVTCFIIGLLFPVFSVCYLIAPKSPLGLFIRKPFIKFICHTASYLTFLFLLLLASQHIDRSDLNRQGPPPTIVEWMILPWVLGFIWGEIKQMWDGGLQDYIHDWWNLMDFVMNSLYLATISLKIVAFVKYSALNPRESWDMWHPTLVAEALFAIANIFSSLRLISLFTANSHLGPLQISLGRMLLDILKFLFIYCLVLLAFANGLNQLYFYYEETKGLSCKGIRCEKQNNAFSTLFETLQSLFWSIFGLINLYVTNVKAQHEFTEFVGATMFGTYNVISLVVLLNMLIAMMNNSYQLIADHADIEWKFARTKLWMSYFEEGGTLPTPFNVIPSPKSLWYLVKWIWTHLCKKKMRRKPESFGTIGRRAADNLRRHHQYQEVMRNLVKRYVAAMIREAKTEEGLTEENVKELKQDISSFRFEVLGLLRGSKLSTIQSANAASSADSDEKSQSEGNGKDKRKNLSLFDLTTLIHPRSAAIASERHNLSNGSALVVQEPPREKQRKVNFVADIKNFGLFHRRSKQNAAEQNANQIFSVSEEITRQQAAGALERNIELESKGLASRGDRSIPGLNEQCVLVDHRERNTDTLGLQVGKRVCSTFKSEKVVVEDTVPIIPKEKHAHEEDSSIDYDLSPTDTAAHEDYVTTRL
TRPC4 act: activators of mouse TRPC4 channel; HEK293 TRPC4beta/mu-opioid, Fluo4 calcium fluorescence; hits give high values; Q9QUQ5; hit rate 0.49% among 310,000; AID 2237; B-score at 10 µM;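 active means B-score above 5 SD of library B-scores, and initial fluorescence ratio not above library mean plus 5 SD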;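 further: positive B-score marks a calcium rise read as TRPC4 activation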
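System – HEK293 cells stably co-expressing mouse TRPC4beta and mu-opioid receptor · Signal – Fluo4 calcium-sensitive dye fluorescence, kinetic, 1 Hz baseline · Benchmarks – buffer (low) and maximal DAMGO (high) · Read-out – B score of integrated fluorescence ratio per well · Incubation – dye loading 45 min room temperature, 110 s kinetic read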
TRPC6 act: mouse TRPC6 channel activation | hit rate 0.13% among 310,000 | Q61143 | B-score at 10 µM | HEK293-TRPC6 membrane potential dye fluorescence; hits give high values;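 active means B-score of the integrated fluorescence ratio above library mean plus 3 SD, and starting fluorescence ratio within library mean plus 5 SD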;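 further: higher score means more depolarization so channel activation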
TRPC4 block: blocks the mouse TRPC4 cation channel. hit rate 0.39% among 300,000. B-score at 10 µM. AID 2247. Q9QUQ5. HEK293 TRPC4beta/mu-opioid, DAMGO-evoked Fluo4 calcium flux; hits give low values;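 active means B-score over 3 SD under the library average, no early fluorescence shift, positive overall ratio signal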
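Assay system: HEK293 cells with stable TRPC4beta plus mu-opioid receptor expression; Probe or stimulus: DAMGO in two steps, submaximal then maximal; Dosing: single-point compound dosing; Measured by: Fluo4 calcium-dye fluorescence, kinetic read; Read-out basis: B score from integrated Fluo4 fluorescence ratio.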
TRPC6 inh: blocks the mouse TRPC6 cation channel; Q61143; B-score at 10 µM; HEK293-TRPC6, membrane potential dye, ACh-evoked depolarization; hits give low values; hit rate 1.1% among 310,000; AID 2553;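 active means B-score under library mean minus 3 SD, initial fluorescence not abnormally high, positive integrated signal ratio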;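 further: B-score derived from integrated fluorescence ratio over the kinetic read; more negative B-score means stronger inhibition of depolarization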
TRPC4 spec 2: second selectivity test of TRPC6 inhibitors: effect on mouse TRPC4; inhibition, % at 10 µM; hit rate 42% among 920; shares compounds with TRPC6 inh; HEK293 TRPC4/MOR, membrane potential dye fluorescence; channel activated by saturating DAMGO dose; AID 2776;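 active means compounds whose fluorescence signal differed from control wells by over 3 SD, either direction, in both duplicate plates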
TRPC4 spec: selectivity of TRPC6 inhibitors: effect on mouse TRPC4; shares compounds with TRPC6 inh; HEK293 TRPC4/mu-opioid, membrane potential fluorescence; activity change, negative = inhibition, % at 10 µM; hit rate 61% among 920;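 active means rise or fall in signal beyond 3 SD of buffer-only wells in both replicate plates, either sign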;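 further: integrated kinetic ratio of fluorescence range over baseline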
HEK293 MPD ctr 2-1: parental HEK293 nonspecific activity of TRPC6 inhibitors, second screen. hit rate 31% among 920. AID 2779. signal change vs control, % at 10 µM. shares compounds with TRPC6 inh. parental HEK293 membrane potential dye fluorescence; maximal acetylcholine challenge after compound addition;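 active means membrane potential signal moving either way by over 3 SD of the maximum-effect control, in both duplicate plates, meaning non-specific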
HEK293 MPD ctr-1: counter-screen for TRPC6 inhibitors: effect in parental HEK293 cells; shares compounds with TRPC6 inh; hit rate 60% among 920; membrane potential signal change, % at 10 µM; parental HEK293 membrane potential dye fluorescence;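 active means membrane potential signal shifting up or down by more than 3 SD of buffer-only wells, on both duplicate plates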
HEK293 MPD ctr-2: checks TRPC6 modulator effects in parental HEK293 cells; AID 488924; hit rate 51% among 2,400; membrane potential signal change, % at 10 µM; membrane potential dye fluorescence; shares compounds with TRPC6 inh;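 active means membrane potential signal moves up or down beyond 5 SD from buffer-only wells, on both duplicate plates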
HEK293 MPD ctr 2-2: second check of TRPC6 modulator effects in parental HEK293 cells; shares compounds with TRPC6 inh; membrane potential dye fluorescence; after compound, maximal acetylcholine stimulation; inhibition, % at 10 µM; hit rate 14% among 2,400; AID 488926;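 active means membrane potential signal drops by more than 5 SD from the mean control signal, in both duplicate plates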
TRPC4/MOR mod: tests whether TRPC6 modulators also affect mouse TRPC4; shares compounds with TRPC6 inh; HEK293 TRPC4/mu-opioid, membrane potential fluorescence; hit rate 69% among 2,400; AID 488927; percent change from control (negative = decrease, positive = increase), % at 10 µM;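 active means membrane potential signal moved up or down beyond 5 SD of buffer control wells, in both duplicate plates, actives on both sides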
TRPC4 ctr inh 2: mouse TRPC4 off-target activity of TRPC6 modulators, second screen; HEK293 TRPC4/mu-opioid, membrane potential dye fluorescence; stimulated with maximal-effect DAMGO; shares compounds with TRPC6 inh; inhibition, % at 10 µM; hit rate 55% among 2,400;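 active means drop in membrane potential signal beyond 5 SD of the control wells in both duplicate plates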;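 further: TRPC4 counter screen for TRPC6 hits run under conditions tuned for TRPC6 not TRPC4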
TRPC6 block conf: mouse TRPC6 inhibitor confirmation; AID 488960; HEK293-TRPC6, membrane potential dye, ACh-evoked depolarization; hit rate 43% among 3,300; inhibition, % at 10 µM; shares compounds with TRPC6 inh;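 active means fluorescence ratio falls more than 5 SD below the full-stimulation control mean, in both duplicate runs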;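 further: integrated fluorescence ratio of peak minus minimum over baseline after agonist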
TRPC6 act conf: confirmation of mouse TRPC6 activators; HEK293-TRPC6 membrane potential dye fluorescence, FDSS; shares compounds with TRPC6 inh; activation, % at 10 µM; hit rate 11% among 2,800; AID 488961;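 active means ratio signal rise beyond 5 SD above unstimulated control wells' mean, seen in both duplicate runs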
Large screens that a line does not name were inactive (follow-up assays come after a bar, where shown).

CCOC(=O)N1CCN(C(=O)CN(c2cc(Cl)ccc2OC)S(=O)(=O)c2ccccc2)CC1	TRPC6 inh -7.9 | TRPC4 spec 2 inactive | TRPC4 spec 7.5% | HEK293 MPD ctr 2-1 inactive | HEK293 MPD ctr-1 3.1% | TRPC6 block conf inactive | TRPC6 act conf inactive
CCOC(=O)c1c(NC(=O)/C=C/C(=O)O)sc(C)c1-c1ccc(C(C)(C)C)cc1	TRPC6 act 14, TRPC4 block -10 | HEK293 MPD ctr-2 inactive | HEK293 MPD ctr 2-2 inactive | TRPC4/MOR mod 18.5% | TRPC4 ctr inh 2 50.0% | TRPC6 block conf inactive | TRPC6 act conf 29.5%
Cc1scc(C(=O)N/N=C/c2ccc(Cl)s2)c1C	none
Cc1ccc(S(=O)(=O)/N=C2/NC(=O)/C(=C/c3cc([N+](=O)[O-])ccc3O)S2)cc1	TRPC6 act 62 | HEK293 MPD ctr-2 390% | HEK293 MPD ctr 2-2 inactive | TRPC4/MOR mod 66% | TRPC4 ctr inh 2 inactive | TRPC6 block conf inactive | TRPC6 act conf 280%
COc1ccc(CCNC(=O)c2cc3c(=O)n4ccccc4nc3n(CCCN3CCOCC3)c2=N)cc1	TRPC6 inh -7.38 | TRPC4 spec 2 inactive | TRPC4 spec inactive | HEK293 MPD ctr 2-1 -64.5% | HEK293 MPD ctr-1 inactive | TRPC6 block conf inactive | TRPC6 act conf inactive
COc1cc(OC)c2nc(C)c3c(c2c1)N(c1ccc(O)cc1)CC3	TRPC6 inh -7.2 | HEK293 MPD ctr-2 -174% | HEK293 MPD ctr 2-2 101% | TRPC4/MOR mod -18% | TRPC4 ctr inh 2 42% | TRPC6 block conf inactive | TRPC6 act conf inactive
CC(C)(C)C(=O)/C(=C/c1ccncc1)n1cncn1	none
O=C(Nc1cccc(C(=O)O)c1)/C(=C/c1ccc([N+](=O)[O-])cc1)NC(=O)c1ccccc1	none
CN1CCCC1CCNc1ccc2sc3ccccc3c(=O)c2c1 (stereo unspecified)	TRPC4 act 75, TRPC6 act 30, TRPC6 inh -6.3 | HEK293 MPD ctr-2 794% | HEK293 MPD ctr 2-2 inactive | TRPC4/MOR mod 148% | TRPC4 ctr inh 2 67% | TRPC6 block conf inactive | TRPC6 act conf 318%
O=C(CCNc1ccc(Cc2ccncc2)cc1)c1ccc([N+](=O)[O-])cc1	none
c1ccc(-c2nc(N3CCNCC3)nc3ccccc23)cc1	TRPC4 potent 18, TRPC6 inh -8 | TRPC4 spec 2 40% | TRPC4 spec inactive | HEK293 MPD ctr 2-1 inactive | HEK293 MPD ctr-1 4.7% | TRPC6 block conf inactive | TRPC6 act conf inactive
